Results reported in ChEMBL document CHEMBL1124972, “Antiatherosclerotic agents. A structurally novel bivalent inhibitor of acylCoA:cholesterol O-acyltransferase with systemic activity” (J Med Chem, 1990).

Legend:
[1] = target: T1, Acyl-CoA:cholesterol acyltransferase (Oryctolagus cuniculus, UniProt Q95214); experiment: In vitro inhibitory activity against Acyl coenzyme A:cholesterol acyltransferase
T1 sequence (Q95214 whole entry): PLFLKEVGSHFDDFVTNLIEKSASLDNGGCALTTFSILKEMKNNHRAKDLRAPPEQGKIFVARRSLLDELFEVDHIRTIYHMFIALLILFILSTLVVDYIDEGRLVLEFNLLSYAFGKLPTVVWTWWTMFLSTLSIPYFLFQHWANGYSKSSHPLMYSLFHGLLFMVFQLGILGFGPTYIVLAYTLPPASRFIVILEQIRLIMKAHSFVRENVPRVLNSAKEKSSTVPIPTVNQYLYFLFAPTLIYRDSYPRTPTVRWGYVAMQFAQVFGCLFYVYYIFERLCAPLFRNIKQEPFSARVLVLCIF
Outline: (§1)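 Cellular assay: Fu5AH cells cultured with [³H]cholesterol-labeled hyperlipemic plasma lipoproteins; inhibition of [³H]cholesteryl ester synthesis and accumulation measured; IC50 given in μg/mL.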

[2] = target: T2, Acyl-CoA:cholesterol acyltransferase (Oryctolagus cuniculus) (UniProt Q95214); experiment: In vitro inhibitory activity against Acyl coenzyme A:cholesterol acyltransferase at a concentration of 5 ug/mL
T2 sequence (whole entry): T1 sequence (Q95214 whole entry)

Oryctolagus cuniculus [3] = experiment: Tested in vivo for atheromatous lesion development in Netherland Dwarf rabbit; type: functional
Outline: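 Netherland Dwarf rabbits on cholesterol-containing atherogenic diet, dosed at 50 mg/kg; aortic lesion formation scored as % surface involvement, with plasma total cholesterol (mg/dL); means (±SEM) of 8 animals per group.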

Rattus norvegicus [4] = experiment: Tested for plasma cholesterol levels against rat after 2.5 hours of oral administration.; type: functional, organism-based
Outline: (§2)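 Male Sprague-Dawley rats (4 per group) intubated orally with 0.6 mL suspension of 1 μCi [4-14C]cholesterol (53 Ci/Mol), corn oil, ethanol, DMSO and 1 mg cholesterol, with or without test agent at 30 mg/kg. Two rats per group bled by cardiac puncture at 2.5 and 6 h; plasma [14C]cholesterol measured as dpm/mL; mean of two animals.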

[5] = tested on: Sterol O-acyltransferase 1 (Rattus norvegicus); experiment: Reduction of ACAT activity after treatment was measured in rat liver
Rattus norvegicus [6] = experiment: Tested for plasma cholesterol levels against rat after 6.0 hours of oral administration.; type: functional, organism-based; outline: as §2
Oryctolagus cuniculus [7] = experiment: Tested in vivo for plasma cholesterol levels in Netherland Dwarf rabbit; type: functional, organism-based
Outline: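 Netherland Dwarf rabbits fed cholesterol-containing atherogenic diet, with test agent at 50 mg/kg; plasma total cholesterol in mg/dL measured, alongside aortic lesion surface involvement; means ±SEM of 8 animals per group.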

[8] = target: T2, Acyl-CoA:cholesterol acyltransferase (Oryctolagus cuniculus); experiment: Reduction of ACAT activity after treatment was measured in rabbit aorta; type: functional, tissue-based
Outline: (§3)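 Rabbits given 10-day cholesterol feeding to raise arterial ACAT, then dosed orally at 50 mg kg⁻¹ day⁻¹ for 6 days; aortas excised, incubated in vitro with [1-14C]oleate for 3 h; ACAT activity as cholesteryl [14C]oleate formed, dpm/100 mg wet weight aorta; means of 2 animals per group.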

[9] = target: T3, Sterol O-acyltransferase 1 (Rattus norvegicus) (UniProt O70536); experiment: ACAT inhibitory activity was measured in rat liver after administration of 30 mg/Kg; type: functional, organism-based
T3 sequence (whole entry): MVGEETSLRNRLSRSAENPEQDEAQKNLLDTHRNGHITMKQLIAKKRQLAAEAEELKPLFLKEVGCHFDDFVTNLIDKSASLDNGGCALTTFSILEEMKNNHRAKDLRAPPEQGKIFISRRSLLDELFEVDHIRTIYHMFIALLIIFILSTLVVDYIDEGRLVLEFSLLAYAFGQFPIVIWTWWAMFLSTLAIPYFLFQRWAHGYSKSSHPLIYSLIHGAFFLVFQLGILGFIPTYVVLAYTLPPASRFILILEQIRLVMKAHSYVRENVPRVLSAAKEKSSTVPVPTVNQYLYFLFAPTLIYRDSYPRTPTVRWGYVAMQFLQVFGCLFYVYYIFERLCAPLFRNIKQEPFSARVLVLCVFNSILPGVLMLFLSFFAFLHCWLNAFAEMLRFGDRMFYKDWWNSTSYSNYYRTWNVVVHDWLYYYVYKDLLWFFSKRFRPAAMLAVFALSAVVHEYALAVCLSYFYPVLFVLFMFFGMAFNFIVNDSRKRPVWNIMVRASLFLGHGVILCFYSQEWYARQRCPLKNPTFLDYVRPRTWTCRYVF
Outline: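 Male Sprague-Dawley rats (435-460 g) fed Purina chow with compound in diet (calculated 30 mg kg⁻¹ day⁻¹) for 8 days; liver minces incubated in vitro with [1-14C]oleate for 90 min; ACAT activity read as cholesteryl [14C]oleate formed, dpm/100 mg wet weight; means of 2 animals per group.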

[10] = target: T2, Acyl-CoA:cholesterol acyltransferase (Oryctolagus cuniculus); experiment: Arterial Acyl coenzyme A:cholesterol acyltransferase activity was measured in vitro in rabbit aorta after administration of 50 mg/Kg; type: functional, organism-based; outline: as §3
[11] = target: T1, Acyl-CoA:cholesterol acyltransferase; experiment: In vitro inhibitory activity against Acyl coenzyme A:cholesterol acyltransferase; a = inactive; outline: as §1

COc1c2c(c(OC)c3c(=O)cc(CN4CCC(CCC5CCN(Cc6cc(=O)c7c(OC)c8c(c(OC)c7o6)OCC8)CC5)CC4)oc13)CCO2 showed an IC50 [1] of 4.19 µM.

COc1c2occc2c(OC)c2c(=O)cc(CN3CCN(CC(O)CN4CCN(Cc5cc(=O)c6c(OC)c7ccoc7c(OC)c6o5)CC4)CC3)oc12 gave an inhibition [2] of 7%.

In the case of COc1c2occc2c(OC)c2c(=O)cc(CN3CCC(CCC4CCN(Cc5cc(=O)c6c(OC)c7ccoc7c(OC)c6o5)CC4)CC3)oc12, the Surface involvement (Oryctolagus cuniculus [3]) is reported as <10%, the Plasma [14C] cholesterol (Rattus norvegicus [4]) is reported as 818 dpm/mL and the Reduction [5] is reported as 62%. The Plasma [14C] cholesterol (Rattus norvegicus [6]) was 3880 dpm/mL, the Plasma total cholesterol (Oryctolagus cuniculus [7]) was 271 mg/dL and the IC50 [1] was 1.12 µM. It also gave a Reduction [8] of 42%, an ACAT activity (dpm/100 mg wet wt) [9] of 535 and an ACAT activity (dpm/100 mg wet wt) [10] of 305.

With COc1c2occc2c(OC)c2c(=O)cc(CN3CCC(C4CCN(Cc5cc(=O)c6c(OC)c7ccoc7c(OC)c6o5)CC4)CC3)oc12 the inhibition [2] was 0%.

With COc1c2occc2c(O)c2c(=O)cc(CN3CCC(CCC4CCN(Cc5cc(=O)c6c(O)c7ccoc7c(OC)c6o5)CC4)CC3)oc12 the IC50 [11] was “Not Active”.

With COc1c2occ(F)c2c(OC)c2c(=O)cc(CN3CCC(CCC4CCN(Cc5cc(=O)c6c(OC)c7c(F)coc7c(OC)c6o5)CC4)CC3)oc12 the IC50 [1] was < 13.4 µM.

For COc1c2occc2c(OC)c2c(=O)cc(CN3CCC(CCCC4CCN(Cc5cc(=O)c6c(OC)c7ccoc7c(OC)c6o5)CC4)CC3)oc12, the IC50 [1] was 5.78 µM.

COc1c2occc2c(OC)c2c(=O)cc(CN3CCN(CCN4CCN(Cc5cc(=O)c6c(OC)c7ccoc7c(OC)c6o5)CC4)CC3)oc12 was tested, and the inhibition [2] was 5%.
